# Assay results published in ChEMBL document CHEMBL2321751, “Optimization of chloronitrobenzamides (CNBs) as therapeutic leads for human African trypanosomiasis (HAT)” (J Med Chem, 2013).
# Legend:
# [1] = system: Trypanosoma brucei gambiense; experiment: Antitrypanosomal activity against Trypanosoma brucei gambiense KO48 after 70 hrs by Alamar Blue assay; assay type: functional, organism-based; conditions: KO48, 70 h
# How it was run: (§1)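 T. b. gambiense strains were grown in HMI-9 with 15% heat-inactivated FBS and 5% human serum. 10000 trypanosomes per well were seeded into serial drug dilutions and held 70 h at 37 °C in humidified 5% CO2. Resazurin was then added for a further 4–6 h, and fluorescence was read (ex 536/em 588 nm). IC50 was taken by linear regression from sigmoidal dose-inhibition curves.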
# [2] = system: Trypanosoma brucei brucei; experiment: Antitrypanosomal activity against Trypanosoma brucei brucei 221 after 48 hrs by Cell Titre Glo assay; assay type: functional, organism-based; conditions: Trypanosoma brucei, 221, 48 h
# How it was run: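 Bloodstream-form parasites grown in HMI-9 with 10% heat-inactivated FBS, 10% Serum Plus and penicillin/streptomycin at 37 °C, 5% CO₂, to 1 × 10⁶ cells/mL. Diluted to 1 × 10⁴ cells/mL, then dosed with a DMSO dilution series by pin transfer. Incubated 48 h at 37 °C, 5% CO₂. Viability read by CellTiter-Glo luminescence. EC₅₀ from a variable-slope sigmoidal fit. Mean of six replicates, errors as 95% CI.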
# [3] = system: Trypanosoma brucei gambiense; experiment: Antitrypanosomal activity against Trypanosoma brucei gambiense DAL 898R after 70 hrs by Alamar Blue assay; assay type: functional, organism-based; how it was run: as §1
# [4] = system: Trypanosoma brucei brucei; experiment: Antitrypanosomal activity against blood stream stage of Trypanosoma brucei brucei after 48 hrs by Cell Titre Glo assay; assay type: functional, organism-based
# How it was run: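 Culture-adapted parasites were grown in HMI-9 with 10% heat-inactivated FBS, 10% Serum Plus and penicillin/streptomycin to 1 × 10⁶ cells/mL, then diluted to 1 × 10⁴ cells/mL. DMSO dilution series were pin-transferred and plates held 48 h at 37 °C in 5% CO2. After 30 min at room temperature, CellTiter-Glo was added and luminescence read after 8 min.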
# [5] = system: Trypanosoma brucei rhodesiense; experiment: Antitrypanosomal activity against bloodstream forms of wild type Trypanosoma brucei rhodesiense STIB900 after 70 hrs by Alamar Blue assay; assay type: functional, organism-based; conditions: STIB900, 70 h
# How it was run: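 T. b. rhodesiense STIB 900 was cultured in MEM with Earle's salts and Baltz supplements (0.2 mM 2-mercaptoethanol, 1 mM Na-pyruvate, 0.5 mM hypoxanthine, 15% heat-inactivated horse serum). 2000 bloodstream forms per well were exposed to serial drug dilutions for 70 h at 37 °C in humidified 5% CO2. Resazurin followed for 2–4 h, read by fluorescence (ex 536/em 588 nm). IC50 came from sigmoidal curves by linear regression.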
# [6] = system: Trypanosoma brucei gambiense; experiment: Antitrypanosomal activity against Trypanosoma brucei gambiense STIB930 after 70 hrs by Alamar Blue assay; assay type: functional, organism-based; conditions: STIB930, 70 h; how it was run: as §1
# Raji = experiment: Cytotoxicity against human Raji cells after 72 hrs by Cell Titre Glo assay; assay type: cell-based
# How it was run: (§2)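 Human cells grown to 80% confluence were plated in 384-well format and received compound dilutions by pin tool. After 72 h at 37 °C in 5% CO2, viability was measured by CellTiter-Glo luminescence.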
# HepG2 = experiment: Cytotoxicity against human HepG2 cells after 72 hrs by Cell Titre Glo assay; assay type: cell-based; conditions: HepG2, 72 h; how it was run: as §2
# HEK293 = experiment: Cytotoxicity against HEK293 cells after 72 hrs by Cell Titre Glo assay; assay type: cell-based; conditions: Homo sapiens, HEK293, 72 h; how it was run: as §2
# [7] = Permeability of the compound at pH 7.4 by PAMPA; assay type: ADME; conditions: PAMPA, read-out: permeability
# How it was run: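 Compound (10 mM DMSO stock) was diluted in system solution buffer pH 7.4 and placed in the donor chamber of a PAMPA sandwich whose membrane was coated with GIT lipid. Acceptor buffer filled the acceptor chamber, and the assembly was stirred for 30 min. Donor and acceptor UV spectra (250–500 nm) were compared with a reference to give the permeability coefficient. Run in triplicate.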
# [8] = Kinetic solubility of the compound in PBS buffer at pH 7.4 after 18 hrs by UV spectrophotometric analysis; assay type: physicochemical; conditions: for solubility kinetic at 18 h: PBS buffer, pH 7.4, read-out: Kinetic_solubility
# How it was run: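 Compound from a 10 mM stock was added to PBS pH 7.4 and left 18 h at room temperature. The suspension was filtered, and the filtrate was mixed 1:1 with 1-propanol. Solubility was derived from UV spectrum AUC (250–500 nm) relative to a 1-propanol/PBS reference. Run in triplicate.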
# BJ = experiment: Cytotoxicity against human BJ cells after 72 hrs by Cell Titre Glo assay; assay type: cell-based; how it was run: as §2
# [9] = Half life in human liver microsomes; assay type: ADME, Microsome
# How it was run: (§3)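 Liver microsomes (human: pooled from 200 mixed-gender donors; mouse: female […]) were diluted in 0.1 M potassium phosphate, pH 7.4, with EDTA, then spiked from a 2 mM DMSO/acetonitrile compound stock. Reactions were started with cofactor solutions A+B and kept at 37 °C with shaking. Samples at 0, 0.5, 1, 2 and 4 h were quenched with cold methanol containing 10 μM warfarin and analysed by UPLC-MS (SIR). k = −2.303 × slope of log peak-area ratio versus time; t1/2 = 0.693/k.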
# [10] = Half life in mouse liver microsomes; assay type: ADME, Microsome; how it was run: as §3
# [11] = Permeability of the compound at pH 3.0 by PAMPA; assay type: ADME; conditions: read-out: permeability
# [12] = Kinetic solubility of the compound in PBS buffer at pH 3.0 after 18 hrs by UV spectrophotometric analysis; assay type: physicochemical; conditions: read-out: Kinetic_solubility
EC50 [2] [nM],EC50 [4] [nM],EC50 [5] [nM],EC50 [6] [nM],Papp [7] [×10⁻⁶ cm/s],SMILES,EC50 (Raji) [nM],EC50 (HepG2) [nM],EC50 (HEK293) [nM],EC50 (BJ) [nM],also measured
6000,640,3800,420,–,O=C(Nc1ccc2oc(-c3ccc(F)cc3)nc2c1)c1cc([N+](=O)[O-])ccc1Cl,–,–,–,–,EC50 [1]: 2600 nM; EC50 [3]: 4400 nM
2500,–,1500,560,37,O=C(Nc1nc(-c2ccc(F)c(F)c2)cs1)c1cc([N+](=O)[O-])ccc1Cl,13000,> 27000,8300,> 27000,"EC50 [1]: 630 nM; EC50 [3]: 1600 nM; Kinetic_solubility ([8]; buffer, pH 7.4, 18 h, BLD = below limit of detection): BLD"
58,–,140,170,–,O=C(Nc1ccc(F)c(-c2nc3ccccc3s2)c1)c1cc([N+](=O)[O-])c(N2CCNCC2)cc1Cl,> 25000,> 25000,> 25000,> 25000,half-life [9]: > 4 h; half-life [10]: > 4 h
220,–,–,–,18,O=C(Nc1cccc(-c2nc3ccccc3s2)c1)c1cc([N+](=O)[O-])c(N2CCOCC2)cc1Cl,> 25000,> 25000,> 25000,> 25000,Papp [11]: 106 ×10⁻⁶ cm/s; solubility kinetic at 18 h [8]: 0.37 µM; solubility kinetic at 18 h [12]: 0.07 µM
1100,–,1800,820,8,O=C(Nc1ccc(Cl)c(C(F)(F)F)c1)c1cc([N+](=O)[O-])ccc1Cl,> 27000,> 27000,> 27000,> 27000,EC50 [1]: 1300 nM; EC50 [3]: 1600 nM; solubility kinetic at 18 h [8]: 0.58 µM
–,2100,–,–,–,COc1ccc(OC)c(-c2csc(NC(=O)c3cc([N+](=O)[O-])ccc3Cl)n2)c1,–,–,–,–,–
–,520,–,–,–,O=C(Nc1cc(C(F)(F)F)ccc1Cl)c1cc([N+](=O)[O-])ccc1Cl,–,–,–,–,–
140,–,170,73,676,COc1ccc(-c2nc3ccccc3s2)cc1NC(=O)c1cc([N+](=O)[O-])c(N2CCN(C)CC2)cc1Cl,> 25000,> 25000,> 25000,> 25000,solubility kinetic at 18 h [8]: 0.5 µM
480,290,370,210,45,O=C(Nc1cccc(-c2nc3ccccc3o2)c1)c1cc([N+](=O)[O-])ccc1Cl,> 25000,> 25000,> 25000,> 25000,EC50 [1]: 460 nM; EC50 [3]: 620 nM; solubility kinetic at 18 h [8]: 0.47 µM
–,1800,–,–,–,O=C(Nc1cccc(Br)c1)c1cc([N+](=O)[O-])ccc1Cl,–,–,–,–,–
–,980,–,–,–,COc1ccc2nc(NC(=O)c3cc([N+](=O)[O-])ccc3Cl)sc2c1,–,–,–,–,–
–,1200,–,–,–,Cc1ccc(-c2csc(NC(=O)c3cc([N+](=O)[O-])ccc3Cl)n2)cc1,–,–,–,–,–
–,1800,–,–,–,O=C(Nc1ccc([N+](=O)[O-])cc1)c1cc([N+](=O)[O-])ccc1Cl,–,–,–,–,–
–,6100,–,–,–,O=C(Nc1ccc2oc(-c3ccccc3)nc2c1)c1cc([N+](=O)[O-])ccc1Cl,–,–,–,–,–
190,–,–,–,276,O=C(Nc1cccc(-c2nc3ccccc3s2)c1)c1cc([N+](=O)[O-])c(N2CCNCC2)cc1Cl,> 25000,5300,12700,> 25000,Papp [11]: < 1 ×10⁻⁶ cm/s; solubility kinetic at 18 h [8]: 0.72 µM; solubility kinetic at 18 h [12]: 0.98 µM
–,400,–,–,–,O=C(Nc1nc(-c2ccc(F)cc2F)cs1)c1cc([N+](=O)[O-])ccc1Cl,–,–,–,–,–
–,540,–,–,–,Cc1sc(NC(=O)c2cc([N+](=O)[O-])ccc2Cl)nc1-c1ccccc1,–,–,–,–,–
–,> 33000,–,–,–,Cc1ccc(-c2nc3cc(Cl)ccc3o2)cc1NC(=O)c1cc([N+](=O)[O-])ccc1Cl,–,–,–,–,–
–,1600,–,–,–,O=C(Nc1nc2ccccc2s1)c1cc([N+](=O)[O-])ccc1Cl,–,–,–,–,–
